Here are results for 16 molecules from PubChem BioAssay AID743061 (The Scripps Research Institute Molecular Screening Center, 2013).

Structures are written as SMILES.

This assay has as its target Methionine--tRNA ligase, mitochondrial (Homo sapiens) (UniProt Q96GW9). Briefly: human mtMetRS tRNA charging inhibition – biochemical, radioactivity, round 1, selectivity assay for T. brucei MetRS inhibitor project, late-stage follow-up (AID 743061).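 Note: 0% = DMSO with full reaction and 100% = DMSO wells lacking tRNA.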 To be noted: recombinant human mtMetRS, [3H]Met tRNA charging, at 10 µM, stronger effect = higher value. In outline:
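System: human mitochondrial MetRS enzyme / Buffer or medium: pH 8.0 reaction buffer containing 2.5 mM ATP / Probe or stimulus: 240 nM [3H]methionine with bulk E. coli tRNA acceptor / Doses: 10 and 1 µM / Times: 15 min compound–enzyme preincubation, then 1 h reaction at room temperature / Detection: scintillation counts of TCA-precipitated charged tRNA on filters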
Regarding `O=C(NCc1nc2ccccc2[nH]1)C1=C[C@H](c2csc3ccccc23)C[C@H](OCCCCO)O1`, the inhibition (usually the change of the read-out against control, counted positive when it falls) came to 2.21%. For the molecule `Oc1c(Cl)cc(Cl)cc1CNc1nc2ccccc2[nH]1`, the inhibition was 31.4%. Take `CC(=O)N(CCc1ccccc1)C1CC(=O)N(c2ccc(Cl)cc2)C1=O` (stereo unspecified): the inhibition is -2.95%. In the case of `O=C(NCc1nc2ccccc2[nH]1)C1=C[C@H](c2ccccc2)C[C@H](OCc2ccc(CO)cc2)O1`, the inhibition came to 12.7%. For the molecule `COc1ccc(OCC(O)CNC(=O)Nc2ccc(Cl)cc2)cc1` (stereo unspecified), the inhibition is 0.31%.

For `O=C1CC(SCc2nc3ccccc3[nH]2)C(=O)N1c1cccc(Cl)c1` (stereo unspecified), the inhibition was -0.68%. Then `O=C(NCCc1nc2ccccc2[nH]1)c1ccc(Cl)c(Cl)c1`, with 27.7%; and `O=C(NCc1nc2ccccc2[nH]1)C1=C[C@@H](C2CC2)C[C@@H](OCc2ccc(CO)cc2)O1`, with 5.87%. Turning to `O=C(CC=NOCc1ccc([N+](=O)[O-])cc1)Nc1ccc(Br)cc1`, the inhibition is -6.71%. In the case of `CC(=O)N(CCc1ccccc1)C1CC(=O)N(c2ccc(Br)cc2)C1=O` (stereo unspecified), the inhibition stood at 2%. Then `CC(=O)c1ccc(N2CCN(C(=O)CCCn3c(=O)[nH]c4ccc(Br)cc4c3=O)CC2)cc1`, with 7.87%. Then `CCN(CC)C(=O)C(=O)c1cn(CC(=O)N(CC)c2ccccc2)c2ccccc12`, with 9.56%. Consider `Cc1ccc(CNC(=O)CSc2nnc3c(n2)[nH]c2ccc(C)cc23)cc1`, for which the inhibition came out at 5.9%. For `COc1ccccc1NC(=O)Cn1cc(C(=O)C(=O)N2CCOCC2)c2ccccc21`, the inhibition was -8.03%. For `COc1cccc(NC(=O)CSc2nnc3c(n2)[nH]c2ccc(C)cc23)c1`, the inhibition turned out to be 40.4%. Consider `O=C(Cn1cc(C(=O)c2ccco2)c2ccccc21)Nc1cccc(C(F)(F)F)c1`, for which the inhibition stood at 19.7%.
